Measured values reported in ChEMBL document CHEMBL3286120, “Design and synthesis of novel soluble 2,5-diketopiperazine derivatives as potential anticancer agents” (Eur J Med Chem, 2014).

Columns and labels:
NCI-H1975 = assay: Cytotoxicity against human NCI-H1975 cells assessed as reduction in cell viability after 72 hrs by CCK8 assay; assay type: functional, cell-based
Procedure, shortened: (§1)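 Cells kept in RPMI or DMEM with 10% FBS and 1% penicillin/streptomycin at 37 °C in 5% CO2. Seeded at 400-800 cells/well in 384-well plates and exposed to varying compound concentrations, with solution-only control, for 72 h. CCK8 reagent added, then absorbance read at 450 nm. Plinabulin and TSA were positive controls. Mean SD of three experiments.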

[1] = Cytotoxicity against human BGC823 cells assessed as reduction in cell viability after 72 hrs by CCK8 assay; assay type: functional, cell-based, BGC-823; procedure, shortened: as §1
HeLa = assay: Cytotoxicity against human HeLa cells assessed as reduction in cell viability after 72 hrs by CCK8 assay; assay type: functional, cell-based; procedure, shortened: as §1
[2] = Cytotoxicity against human HuH7 cells assessed as reduction in cell viability after 72 hrs by CCK8 assay; assay type: functional, cell-based, Huh-7; procedure, shortened: as §1
MCF7 = assay: Cytotoxicity against human MCF7 cells assessed as reduction in cell viability after 72 hrs by CCK8 assay; assay type: functional, cell-based; procedure, shortened: as §1
A549 = assay: Cytotoxicity against human A549 cells assessed as reduction in cell viability after 72 hrs by CCK8 assay; assay type: functional, cell-based; procedure, shortened: as §1
HL-60 = assay: Cytotoxicity against human HL60 cells assessed as reduction in cell viability after 72 hrs by CCK8 assay; assay type: functional, cell-based; procedure, shortened: as §1
K562 = assay: Cytotoxicity against human K562 cells assessed as reduction in cell viability after 72 hrs by CCK8 assay; assay type: functional, cell-based; procedure, shortened: as §1
U-937 = assay: Cytotoxicity against human U937 cells assessed as reduction in cell viability after 72 hrs by CCK8 assay; assay type: functional, cell-based; procedure, shortened: as §1
MOLT-4 = assay: Cytotoxicity against human MOLT4 cells assessed as reduction in cell viability after 72 hrs by CCK8 assay; assay type: functional, cell-based; procedure, shortened: as §1
[3] = Homo sapiens, BGC-823, 72 h, read-out: IC50
[4] = Homo sapiens, HeLa, 72 h, read-out: IC50
[5] = Homo sapiens, Huh-7, 72 h, read-out: IC50
[6] = Homo sapiens, MCF7, 72 h, read-out: IC50
[7] = Homo sapiens, A549, 72 h, read-out: IC50
[8] = Homo sapiens, HL-60, 72 h, read-out: IC50
[9] = Homo sapiens, K562, 72 h, read-out: IC50
[10] = Homo sapiens, MOLT-4, 72 h, read-out: IC50
[11] = Homo sapiens, U-937, 72 h, read-out: IC50
[12] = Homo sapiens, NCI-H1975, 72 h, read-out: IC50

Row | Compound | IC50 (NCI-H1975; nci-h1975) | IC50 ([1]; bgc-823) | IC50 (HeLa; hela) | IC50 ([2]; huh-7) | IC50 (MCF7; mcf7) | IC50 (A549; a549) | IC50 (HL-60; hl-60) | IC50 (K562; k562) | IC50 (U-937; u-937) | IC50 (MOLT-4; molt-4) | IC50 [1, 3] [µM] | IC50 (HeLa; [4]) [µM] | IC50 [2, 5] [µM] | IC50 (MCF7; [6]) [µM] | IC50 (A549; [7]) [µM] | IC50 (HL-60; [8]) [µM] | IC50 (K562; [9]) [µM] | IC50 (MOLT-4; [10]) [µM] | IC50 (U-937; [11]) [µM] | IC50 (NCI-H1975; [12]) [µM]
1 | COc1ccccc1/C=c1/[nH]c(=O)/c(=C\c2ccccc2OC)[nH]c1=O | Not Active | Not Active | Not Active | Not Active | Not Active | Not Active | Not Active | Not Active | Not Active |  |  |  |  |  |  |  |  |  |  | 
2 | C=CCn1c(=O)/c(=C\c2ccc(Cl)c(Cl)c2)[nH]c(=O)/c1=C\c1ccccc1 | Not Active | Not Active | Not Active | Not Active | Not Active | Not Active | Not Active | Not Active | Not Active | Not Active |  |  |  |  |  |  |  |  |  | 
3 | C=CCn1c(=O)/c(=C\c2cc(OC)c(OC)c(OC)c2)[nH]c(=O)/c1=C\c1ccccc1 | Not Active | Not Active | Not Active | Not Active | Not Active | Not Active | Not Active | Not Active | Not Active | Not Active |  |  |  |  |  |  |  |  |  | 
4 | C=CCn1c(=O)/c(=C\c2cccc(Br)c2)[nH]c(=O)/c1=C\c1cccc(Br)c1 | Not Active | Not Active | Not Active | Not Active | Not Active | Not Active | Not Active | Not Active | Not Active | Not Active |  |  |  |  |  |  |  |  |  | 
5 | C=CCn1c(=O)/c(=C\c2cc(OC)c(OC)c(OC)c2)[nH]c(=O)/c1=C\c1cccc(Br)c1 | Not Active | Not Active | Not Active | Not Active | Not Active | Not Active | Not Active | Not Active | Not Active | Not Active |  |  |  |  |  |  |  |  |  | 
6 | C=CCn1c(=O)/c(=C\c2cccc(Br)c2)[nH]c(=O)/c1=C\c1ccccc1OC | Not Active |  |  |  |  |  |  |  |  |  | 5.9 | 5.4 | 2.3 | 5.4 | 5.4 | 5.2 | 2.4 | 5 | 1.1 | 
7 | C=CCn1c(=O)/c(=C\c2cccc(Cl)c2)[nH]c(=O)/c1=C\c1ccccc1OC |  |  |  |  |  |  |  |  |  |  | 4.6 | 5.5 | 8.9 | 5.2 | 5.2 | 4.5 | 2.7 | 4.9 | 1.2 | 5.1
8 | C=CCn1c(=O)/c(=C\c2cccc(F)c2)[nH]c(=O)/c1=C\c1ccccc1OC |  |  |  |  |  |  |  |  |  |  | 5.6 | 9.1 | 27.2 | 13.7 | 19.7 | 8.89 | 4.1 | 6.5 | 2.5 | 25.6
9 | C=CCn1c(=O)/c(=C\c2cccc(C)c2)[nH]c(=O)/c1=C\c1ccccc1OC |  |  |  |  |  |  |  |  |  |  | 20.4 | 19.3 | 21.4 | 20.7 | 22.7 | 16.7 | 8.8 | 16 | 5.1 | 32.8
10 | C=CCn1c(=O)/c(=C\c2ccccc2Cl)[nH]c(=O)/c1=C\c1ccccc1OC |  |  |  |  |  |  |  |  |  |  | 4.6 | 5.1 | 6.4 | 4.7 | 5.3 | 4.2 | 2.5 | 4.4 | 0.7 | 9.2
11 | C=CCn1c(=O)/c(=C\c2ccccc2F)[nH]c(=O)/c1=C\c1ccccc1OC |  |  |  |  |  | Not Active |  |  |  |  | 18.9 | 45 | 31.3 | 23 |  | 18.5 | 5.6 | 20 | 5.5 | 25.1
12 | C=CCn1c(=O)/c(=C\c2ccccc2C(F)(F)F)[nH]c(=O)/c1=C\c1ccccc1OC |  |  |  |  |  |  |  |  |  |  | 5.1 | 4.6 | 9.5 | 6.5 | 7 | 4.6 | 2.7 | 4.4 | 1.5 | 14.5
13 | C=CCn1c(=O)/c(=C\c2ccccc2OC)[nH]c(=O)/c1=C\c1ccccc1OC |  |  |  |  |  |  |  |  |  |  | 13.4 | 6.9 | 21.2 | 41.1 | 22.4 | 15.7 | 7.4 | 13.1 | 5.1 | 21.5
14 | C=CCn1c(=O)/c(=C\c2ccc(Cl)c(Cl)c2)[nH]c(=O)/c1=C\c1ccccc1OC | Not Active | Not Active | Not Active | Not Active | Not Active | Not Active | Not Active | Not Active | Not Active | Not Active |  |  |  |  |  |  |  |  |  | 
15 | C=CCn1c(=O)/c(=C\c2cc(Br)ccc2F)[nH]c(=O)/c1=C\c1ccccc1OC | Not Active | Not Active |  | Not Active |  | Not Active |  |  |  |  |  | 34.6 |  | 28.1 |  | 17.4 | 5.1 | 12.9 | 4.7 | 
16 | C=CCn1c(=O)/c(=C\c2ccc(F)c(Br)c2)[nH]c(=O)/c1=C\c1ccccc1OC | Not Active | Not Active | Not Active | Not Active | Not Active | Not Active | Not Active | Not Active | Not Active | Not Active |  |  |  |  |  |  |  |  |  | 
17 | C=CCn1c(=O)/c(=C\c2cc(F)ccc2C)[nH]c(=O)/c1=C\c1ccccc1OC |  |  |  |  |  |  |  |  |  |  | 1.6 | 2.9 | 5.6 | 3.1 | 4.9 | 2.6 | 1.8 | 3.8 | 1 | 7.3
18 | C=CCn1c(=O)/c(=C\c2ccc(C)cc2)[nH]c(=O)/c1=C\c1ccccc1OC | Not Active | Not Active | Not Active | Not Active | Not Active | Not Active | Not Active | Not Active | Not Active | Not Active |  |  |  |  |  |  |  |  |  | 
19 | COc1ccccc1/C=c1/[nH]c(=O)/c(=C\c2ccccc2OC)n(C)c1=O |  | Not Active | Not Active | Not Active |  |  |  |  |  |  |  |  |  | 9 | 7 | 16.2 | 2.2 |  | 1.5 | 16.9
20 | COc1ccccc1/C=c1\c(=O)[nH]/c(=C/c2ccccc2Cl)c(=O)n1C |  |  |  |  |  |  |  |  |  |  | 0.3 | 0.3 | 0.3 | 0.2 | 0.3 | 0.2 | 0.11 |  | 0.1 | 0.2
21 | COc1ccccc1/C=c1\c(=O)[nH]/c(=C/c2cccc(Cl)c2Cl)c(=O)n1C |  |  |  |  |  |  |  |  |  |  | 0.3 | 0.2 | 0.3 | 0.2 | 0.2 | 0.2 | 0.11 |  | 0.1 | 0.3
22 | COc1ccccc1/C=c1/[nH]c(=O)/c(=C\c2cccc(Cl)c2Cl)[nH]c1=O | Not Active | Not Active | Not Active | Not Active | Not Active | Not Active | Not Active | Not Active | Not Active |  |  |  |  |  |  |  |  |  |  | 
23 | CC(C)(C)c1[nH]cnc1/C=c1\[nH]c(=O)/c(=C/c2ccccc2)[nH]c1=O [PLINABULIN] |  |  |  |  |  |  |  |  |  |  | 0.009 | 0.01 | 0.031 | 0.01 | 0.01 | 0.01 | 0.008 |  | 0.006 | 0.011
24 | CC(/C=C/C(=O)NO)=C\[C@@H](C)C(=O)c1ccc(N(C)C)cc1 [TRICHOSTATIN] |  |  |  |  |  |  |  |  |  |  | 0.08 | 0.11 | 0.1 | 0.06 | 0.05 | 0.08 | 0.41 | 0.03 | 0.1 | 0.21
